MrgX1 agonist: agonists of human MrgX1 receptor, primary screen, HEK293 cells, Fluo-4 calcium flux. hit rate 0.44% among 310,000. Mas-related G-protein coupled receptor member X1 (Homo sapiens), Q96LB2. Fluo-4 calcium fluorescence, agonist mode; stronger effect = higher value. B-score at 10 µM. AID 588627, 2011;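 active = calcium response B-score plate-corrected fluorescence ratio at least 3 library SD, with starting fluorescence B-score inside 5 SD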
Target sequence (Q96LB2 whole entry, looked up): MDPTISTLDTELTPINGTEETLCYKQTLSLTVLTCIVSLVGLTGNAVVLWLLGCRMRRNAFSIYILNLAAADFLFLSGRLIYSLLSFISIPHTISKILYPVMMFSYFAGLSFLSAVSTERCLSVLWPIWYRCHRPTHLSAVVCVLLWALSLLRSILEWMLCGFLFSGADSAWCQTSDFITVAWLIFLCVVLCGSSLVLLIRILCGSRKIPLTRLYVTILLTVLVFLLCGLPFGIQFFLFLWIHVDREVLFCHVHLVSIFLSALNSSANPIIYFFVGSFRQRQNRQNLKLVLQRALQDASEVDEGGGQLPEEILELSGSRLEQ
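Assay system: MrgX1-expressing HEK293 cells / Amount: fifteen thousand cells per well / Doses: test compound in the initial addition of three / Timing: cells plated overnight, dye loaded 0.5 h 37 °C, 0.5 h room temperature / Technique: kinetic calcium dye fluorescence, Fluo-4 NW / Control set: positive and negative controls per plate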
MrgX1 PAM: positive allosteric modulators of MrgX1, primary screen, HEK293 cells, Fluo-4 calcium flux | Mas-related G-protein coupled receptor member X1 (Homo sapiens), Q96LB2 | FDSS; stronger effect = higher value | B-score at 10 µM | hit rate 0.63% among 310,000 | AID 588675, 2011;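 active = plate-corrected calcium response at least 3 library SD above typical, normal starting fluorescence, not activating the receptor alone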;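 note: compound read alongside a low EC10 to EC30 dose of BAM8-22 agonist; peak minus trough fluorescence over baseline measured at the second addition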
RGS4 block: RGS4 inhibitors, primary screen, cell-based, HEK293 M3R inducible RGS4, calcium flux; Regulator of G-protein signaling 4 (Homo sapiens), P49798; Fluo-4 calcium flux; stronger effect = higher value; triggered by carbachol at its EC20; B-score at 10 µM; hit rate 0.45% among 310,000;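 active = B-score, a plate-corrected calcium signal, over three deviations above library mean, with baseline fluorescence within five deviations of library mean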;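 note: RGS4 expression induced by doxycycline in cells with stable M3 receptor; B-score is computed from the integrated fluorescence ratio over baseline after carbachol; higher B-score means a larger calcium signal and so more RGS4 inhibition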
MrgX1 antagonist: antagonists of human MrgX1 receptor, primary screen, HEK293 cells, Fluo-4 calcium flux. Mas-related G-protein coupled receptor member X1 (Homo sapiens), Q96LB2. BAM8-22 antagonism; stronger effect = lower value. B-score at 10 µM. hit rate 1.3% among 310,000;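 active = calcium-response B-score plate-corrected more than 3 library SD below zero, starting fluorescence within 5 deviations, no agonist response on first addition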;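 note: peak minus trough fluorescence over baseline after final BAM8-22 challenge near maximal dose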
PHOSPHO1 inh: PubChem AID 1565; hit rate 1.1% among 290,000; inhibition, % at 13.3 µM; recombinant PHOSPHO1, absorbance phosphatase assay; in the data active = inhibition above about 60%
Target sequence (Q8TCT1 whole entry, looked up): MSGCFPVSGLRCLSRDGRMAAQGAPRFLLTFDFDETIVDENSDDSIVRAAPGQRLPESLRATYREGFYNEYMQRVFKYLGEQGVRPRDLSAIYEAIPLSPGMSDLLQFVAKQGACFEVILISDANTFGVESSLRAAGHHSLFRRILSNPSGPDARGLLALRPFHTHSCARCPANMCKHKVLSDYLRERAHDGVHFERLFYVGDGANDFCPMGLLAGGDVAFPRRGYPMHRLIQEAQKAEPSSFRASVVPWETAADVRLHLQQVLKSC
RGS4 pot: RGS4 potentiators or activators, primary screen, cell-based, HEK293 M3R inducible RGS4, calcium flux; AID 463111, 2010; hit rate 0.92% among 310,000; carbachol calcium flux Fluo4; stronger effect = lower value; B-score at 10 µM;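 active = B-score of the integrated calcium signal more than 4 SD below the library mean, with starting fluorescence not abnormally high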;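 note: negative B-score means reduced calcium response which marks RGS4 activation or potentiation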
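Reagent: ECmax carbachol challenge; Test system: M3R-expressing HEK293 line, RGS4 induced by doxycycline; Schedule: overnight RGS4 induction, 30 min dye load 37 °C, 20 min compound RT; Detection: calcium dye Fluo4 fluorescence; Read-out: Agonist-evoked peak-minus-minimum fluorescence over baseline, integrated ratio, B score.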
MrgX1 antag conf: MrgX1 receptor antagonists, duplicate retest, confirmation, HEK293 cells, Fluo-4 calcium flux; hit rate 19% among 2,300; BAM8-22 calcium flux; stronger effect = lower value; remaining BAM8-22 calcium response % of control (stronger effect = lower value), % at 10 µM; shares compounds with MrgX1 antagonist; AID 602420, 2012;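 active = remaining agonist calcium response no higher than 100% minus 3 SD of agonist-only control wells, with starting fluorescence near control levels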;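 note: agonist BAM8-22 given at a near maximal EC90 to ECmax level; peak minus minimum fluorescence divided by baseline after agonist addition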
HEK293 Ca flux: nonspecific calcium signal in parental HEK293, confirmation, counter-screen for MrgX1 antagonist project, parental HEK293 cells, Fluo-4 calcium flux; shares compounds with MrgX1 antagonist; Fluo-4 calcium fluorescence, FDSS; fluorescence ratio F(max-min)/F0 at 10 µM; hit rate 2% among 4,000;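 active = duplicate-averaged calcium fluorescence ratio at least three times the standard deviation of buffer wells, a nonspecific response in parental cells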
HEK293 Ca counter: calcium response in parental HEK293 cells, primary screen, counter-screen for MrgX1 allosteric activator project, cell-based, Fluo-4 calcium flux, duplicate | shares compounds with MrgX1 antagonist | hit rate 0.4% among 4,000 | Fluo-4 fluorescence ratio; stronger effect = higher value | AID 624114, 2012 | fluorescence ratio F(max-min)/F0 at 10 µM;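 active = calcium fluorescence ratio, averaged over duplicates, at least 3 SD of the buffer-well ratio, meaning a nonspecific response in receptor-free cells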;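 note: untransfected parental HEK293 lacking MrgX1 used as counterscreen for MrgX1 allosteric activators; fluorescence change taken during the second addition on a kinetic imager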
HEK293 Ca cntr2: calcium response in parental HEK293 cells, primary screen, counter-screen for MrgX1 agonist project, cell-based, Fluo-4 calcium flux, duplicate, agonist mode. fluorescence ratio F(max-min)/F0 at 10 µM. shares compounds with MrgX1 antagonist. Fluo-4 calcium fluorescence (FDSS); stronger effect = higher value. hit rate 8.7% among 4,000;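 active = calcium fluorescence ratio at least three times the spread of buffer wells, meaning a non-specific response in parental cells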
A number is an active result; – = inactive; · = not tested or not shown. A selection: hits, their analogues and other compounds. The true share with any hit is near 4.5%.

SMILES	MrgX1 agonist	MrgX1 PAM	RGS4 block	MrgX1 antagonist	PHOSPHO1 inh	RGS4 pot	MrgX1 antag conf	HEK293 Ca flux	HEK293 Ca counter	HEK293 Ca cntr2
CC(C)(C)C(=O)Nc1sc2c(c1C#N)CCN(Cc1ccccc1)C2	–	–	–	-5.1	–	–	–	–	–	–
O=C(O)COc1ccc(Cl)cc1CO	–	–	–	-4.7	–	–	–	–	–	–
Cc1ccc(C)[n+](CC(=O)c2ccc(-c3ccccc3)cc2)c1	–	–	–	–	–	–	·	·	·	·
COCCNC(=S)N1CCc2cc(OC)c(OC)cc2C1c1cccs1 (stereo not drawn)	–	–	–	–	–	–	·	·	·	·
CCOC(=O)N1CCN(C(=O)C2COc3ccccc3O2)CC1 (stereo not drawn)	–	–	–	-7.8	–	–	–	–	–	–
CN(CC(=O)Nc1c(Cl)cccc1Cl)C(=O)C1CSC2(C)CCC(=O)N12 (stereo not drawn)	–	–	–	-6.82	·	–	–	–	–	–
CCN(CC)C(=O)N1CCC(NC(=O)c2ccccc2)CC1	–	–	–	-7.53	–	–	–	–	–	–
O=C(NCc1ccco1)c1cnc2ccccn2c1=O	–	–	–	–	–	–	·	·	·	·
O=C1NCC(c2ccccc2)C1C(=O)N/N=C\c1ccc(-c2cccc(Cl)c2Cl)o1 (stereo not drawn)	–	–	–	–	–	–	·	·	·	·
CCOC(=O)Cc1csc(NC(=O)c2c(O)c3c(n(CC(C)C)c2=O)CCCC3)n1	–	–	–	-6.84	–	–	81.3%	–	–	–
S=C(NCc1ccncc1)Nc1ccc(Br)cc1Cl	–	–	–	-6.3	–	–	68%	–	–	–
Cc1ccc2sc(NC(=O)CSc3nc(C)cc(C)c3C#N)nc2c1	–	–	–	-6.36	–	–	–	–	–	–
CC1(C)N=C(SCC(=O)Nc2ccc(Cl)cc2Cl)C(c2ccccc2)=N1	–	–	–	-7	–	–	80%	–	–	–
COc1cccc(/C=N/Nc2nc3ccccc3n3cnnc23)c1	–	–	–	–	–	–	·	·	·	·
CCOC(=O)c1cc(C(=O)OCC)c2ccccn2c1=O	–	–	–	–	–	–	·	·	·	·
CN1C(=O)N(C)C2C1N(CN1CCCCC1)C(=O)N2CN1CCCCC1 (stereo not drawn)	–	–	–	-4.93	–	–	84.3%	–	–	–
CC1(C)C(C#N)=C(N)OC2=C1C(=O)CCC2	–	–	–	-5.7	–	–	–	–	–	–
CC1=NN(C(=O)Cn2nc([N+](=O)[O-])c(Br)c2C)C(O)(C(F)(F)F)C1 (stereo not drawn)	–	–	–	–	–	–	·	·	·	·
CCc1nnc2c(NCCc3ccccc3)nc3ccccc3n12	–	–	–	–	–	–	·	·	·	·
COc1ccc(C(=O)C2CCCN(C(=O)c3ccc(CSC)o3)C2)cc1F (stereo not drawn)	–	–	–	–	–	–	·	·	·	·
CCN(CC)S(=O)(=O)c1ccc(OC)c(NC(=O)c2cccc([N+](=O)[O-])c2C)c1	–	–	–	–	·	–	·	·	·	·
Cc1cc(C)cc(NC(=O)NCc2c(-c3ccccc3)noc2C)c1	–	–	–	–	–	–	·	·	·	·
CC(=O)c1cccc(NC(=O)Nc2ccc3c(c2)N(C)C(=O)CS3)c1	–	–	–	-9.01	–	–	3.0%	–	–	–
COc1ccc(Cc2nc3ccc(C(=O)N4CCOCC4)cc3o2)cc1	–	–	–	–	–	–	·	·	·	·
CCCCOC(=O)c1ccc(NC(=O)c2c(N)n(C)c(=O)[nH]c2=O)cc1	–	–	–	–	·	–	·	·	·	·
SMILES	MrgX1 agonist	MrgX1 PAM	RGS4 block	MrgX1 antagonist	PHOSPHO1 inh	RGS4 pot	MrgX1 antag conf	HEK293 Ca flux	HEK293 Ca counter	HEK293 Ca cntr2
O=C(c1ccc(Cl)c(S(=O)(=O)N2CCOCC2)c1)N1CCCCCC1	–	–	–	–	–	–	·	·	·	·
CCN(CC)S(=O)(=O)c1ccc(C(=O)Nc2cc3oc4ccccc4c3cc2OC)cc1	–	–	–	-6.8	–	–	–	–	–	–
Cc1ccc(NC(=O)CCN2C(=O)c3ccccc3S2(=O)=O)cc1C	–	–	–	–	·	–	·	·	·	·
COc1ccc(Cl)cc1S(=O)(=O)N1CCCC(C(=O)N2CCCC2)C1 (stereo not drawn)	–	–	–	–	–	–	·	·	·	·
Cn1c(=O)c2c(SCC(=O)N3CCCC3)nc(-c3ccccc3)nc2n(C)c1=O	–	–	–	-6.02	–	–	–	–	–	–
O=[N+]([O-])c1ccc(-c2nc3ccc([N+](=O)[O-])cc3[nH]2)cc1	–	–	–	-10.5	–	–	–	–	–	–
O=C(NC1CCCCC1)C1CC(=O)N(CCc2ccc(F)cc2)C1 (stereo not drawn)	–	–	–	–	–	–	·	·	·	·
COC(=O)CSc1nc2c(c(-c3ccc(C)o3)c1C#N)CCCC2	–	–	–	-6.89	–	–	–	–	–	–
Nc1nnc(SCc2cc3c(cc2Cl)OCO3)s1	–	–	–	-6.34	–	–	–	–	–	–
Cn1c(O)c(N=NC(=O)Cn2ccc(C(F)(F)F)n2)c2ccccc21	–	–	–	-6.29	–	–	–	–	–	–
CCOC(=O)C1=C(CSc2nc3c(cc2C#N)CN(C)CC3)OC(N)=C(C#N)C1c1ccncc1 (stereo not drawn)	–	–	–	–	–	–	·	·	·	·
Cc1nc2ccccc2cc1OCc1ccc(Cl)cc1	–	–	–	–	–	–	·	·	·	·
CCC1CC(C(=O)Nc2ccccc2)C(=O)O1 (stereo not drawn)	–	–	–	–	·	–	·	·	·	·
Cc1sc2ncnc(NCC3(N4CCOCC4)CCCCC3)c2c1C	–	–	–	–	–	–	·	·	·	·
